# Reference: ChEMBL document CHEMBL1139324, “Chemical modification and biological evaluation of new semisynthetic derivatives of 28,29-Didehydronystatin A1 (S44HP), a genetically engineered antifungal polyene macrolide antibiotic” (J Med Chem, 2009)
# Columns and labels:
# Aspergillus niger = assay: Antifungal activity against Aspergillus niger ATCC 16404 after 48 hrs by broth microdilution method; assay type: functional; conditions: ATCC 16404, 48 h
# Method in brief: (§1)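 Susceptibility of filamentous fungi (molds) by broth microdilution per NCCLS M38-A in 96-well microplates. The MIC is read as the lowest inhibitory concentration. It is given as one number when replicate data fully agreed.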
# Candida albicans [1] = assay: Antifungal activity against Candida albicans ATCC 14053 after 48 hrs by broth microdilution method; assay type: functional; conditions: ATCC 14053, 48 h
# Method in brief: (§2)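 Yeast susceptibility by broth microdilution per NCCLS M27-A in 96-well plates. MIC is the lowest concentration inhibiting growth. Where repeat runs fully coincided, a single value is reported.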
# Fusarium oxysporum = assay: Antifungal activity against Fusarium oxysporum VKM F-140 after 48 hrs by broth microdilution method; assay type: functional; method in brief: as §1
# Vanrija humicola = assay: Antifungal activity against Cryptococcus humicolus ATCC 9949 after 48 hrs by broth microdilution method; assay type: functional; conditions: ATCC 9949, 48 h; method in brief: as §2
# [2] = Toxicity against human erythrocytes assessed as hemolytic activity at 5 ug/ml; assay type: cell-based, Erythrocyte; conditions: read-out: Activity
# Method in brief: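 Lysis of erythrocytes in defibrinated human blood was measured under buffered conditions with compound at 5 µg/mL. Percent hemolysis is the mean of blood samples from two donors.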
# Candida albicans [3] = assay: Antifungal activity against Candida albicans ATCC 10231after 48 hrs by broth microdilution method; assay type: functional; conditions: ATCC 10231, 48 h
# [4] = Toxicity in Candida albicans ATCC 14053 infected iv dosed (C57BL/6xDBA/2)F1 B6D2F1 mouse; assay type: organism-based; conditions: in vivo
Compound,MIC (Aspergillus niger),MIC (Candida albicans [1]),MIC (Fusarium oxysporum),MIC (Vanrija humicola),hemolysis at 5 ug/ml [2],MIC50 (Candida albicans [3]),MIC90 (Candida albicans [3]),LD50 [4],MTD [4]
C[C@@H]1[C@H](O)[C@@H](C)/C=C/C=C/C=C/C=C/C=C/C=C/C=C/[C@H](O[C@H]2O[C@@H](C)[C@H](O)[C@@H](N)[C@H]2O)C[C@@H]2O[C@](O)(C[C@@H](O)[C@H](O)CC[C@@H](O)C[C@@H](O)C[C@@H](O)CC(=O)O[C@H]1C)C[C@H](O)[C@H]2C(=O)N1CCN(CCO)CC1,2 µg/mL,1 µg/mL,4 µg/mL,2 µg/mL,2%,0.13 µg/mL,0.52 µg/mL,–,–
C[C@@H]1[C@H](O)[C@@H](C)/C=C/C=C/C=C/C=C/C=C/C=C/C=C/[C@H](O[C@H]2O[C@@H](C)[C@H](O)[C@@H](N)[C@H]2O)C[C@@H]2O[C@](O)(C[C@@H](O)[C@H](O)CC[C@@H](O)C[C@@H](O)C[C@@H](O)CC(=O)O[C@H]1C)C[C@H](O)[C@H]2C(=O)O,1 µg/mL,1 µg/mL,4 µg/mL,1 µg/mL,41%,0.12 µg/mL,0.4 µg/mL,2.2 mg/kg,0.64 mg/kg
C[C@@H]1[C@H](O)[C@@H](C)/C=C/C=C/C=C/C=C/C=C/C=C/C=C/[C@H](O[C@H]2O[C@@H](C)[C@H](O)[C@@H](N)[C@H]2O)C[C@@H]2O[C@](O)(C[C@@H](O)[C@H](O)CC[C@@H](O)C[C@@H](O)C[C@@H](O)CC(=O)O[C@H]1C)C[C@H](O)[C@H]2C(=O)NCCCN(C)C,2 µg/mL,1 µg/mL,2 µg/mL,1 µg/mL,2%,0.08 µg/mL,0.3 µg/mL,16.4 mg/kg,11.9 mg/kg
C[C@@H]1[C@H](O)[C@@H](C)/C=C/C=C/C=C/C=C/C=C/C=C/C=C/[C@H](O[C@H]2O[C@@H](C)[C@H](O)[C@@H](N(CCCN)CCCN)[C@H]2O)C[C@@H]2O[C@](O)(C[C@@H](O)[C@H](O)CC[C@@H](O)C[C@@H](O)C[C@@H](O)CC(=O)O[C@H]1C)C[C@H](O)[C@H]2C(=O)O,1 µg/mL,1 µg/mL,1 µg/mL,1 µg/mL,15%,0.04 µg/mL,0.13 µg/mL,–,–
C[C@@H]1[C@H](O)[C@@H](C)/C=C/C=C/C=C/C=C/C=C/C=C/C=C/[C@H](O[C@@H]2O[C@H](C)[C@@H](O)[C@H](N)[C@@H]2O)C[C@@H]2O[C@](O)(C[C@@H](O)C[C@@H](O)[C@H](O)CC[C@@H](O)C[C@@H](O)CC(=O)O[C@H]1C)C[C@H](O)[C@H]2C(=O)O [AMPHOTERICIN B],1 µg/mL,1 µg/mL,4 µg/mL,1 µg/mL,30%,0.11 µg/mL,0.36 µg/mL,2.8 mg/kg,2.01 mg/kg
